Test results taken from ChEMBL document CHEMBL1137710, “Synthesis and in vitro antitumor activity of new quinoxaline derivatives” (2009).

What was measured:
Type in all cases: functional
HL-60(TB) = experiment: Growth inhibition of human HL-60(TB) cells after 48 hrs by sulforhodamine B assay; settings: HL-60, 48 h
In short: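 Tested only on compounds active in a three-line prescreen, in the NCI 60-human-tumour-cell-line panel over a 5-log dose range. Values come from dose–response curves as log10 molar GI50, the concentration inhibiting 50% net cell growth. Log10 TGI (total growth inhibition) and log10 LC50 (50% net cell death) were derived too. Mean graph midpoints include insensitive lines at the highest concentration tested.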

SR = experiment: Growth inhibition of human SR cells after 48 hrs by sulforhodamine B assay
In short: (§1)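 Run in the NCI 60-human-tumour-cell-line panel, tested over a 5-log dose range. Dose–response curves gave three values per cell line, each as a log10 molar concentration: GI50 (50% inhibition of net cell growth), TGI (total inhibition of net growth) and LC50 (50% net cell death). The mean graph midpoint is the arithmetic mean over all lines, with insensitive lines entered at the highest concentration tested.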

MOLT-4 = experiment: Growth inhibition of human MOLT4 cells after 48 hrs by sulforhodamine B assay; settings: MOLT-4, 48 h
In short: (§2)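 NCI 60-human-tumor-cell-line panel, with compounds tested over a 5-log dose range. Values are taken from dose-response curves as log10 molar concentrations: GI50 is 50% net growth inhibition, TGI is total growth inhibition, and LC50 is 50% net cell death.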

EKVX = experiment: Growth inhibition of human EKVX cells after 48 hrs by sulforhodamine B assay; in short: as §2
HOP-92 = experiment: Growth inhibition of human HOP92 cells after 48 hrs by sulforhodamine B assay; settings: HOP-92, 48 h; in short: as §2
NCI-H226 = experiment: Growth inhibition of human NCI-H226 cells after 48 hrs by sulforhodamine B assay; settings: NCI-H226, 48 h; in short: as §2
NCI-H460 = experiment: Growth inhibition of human NCI-H460 cells after 48 hrs by sulforhodamine B assay; settings: NCI-H460, 48 h; in short: as §2
COLO 205 = experiment: Growth inhibition of human COLO205 cells after 48 hrs by sulforhodamine B assay; settings: COLO 205, 48 h; in short: as §2
HT-29 = experiment: Growth inhibition of human HT-29 cells after 48 hrs by sulforhodamine B assay; settings: HT-29, 48 h; in short: as §2
KM12 = experiment: Growth inhibition of human KM12 cells after 48 hrs by sulforhodamine B assay; settings: KM12, 48 h; in short: as §2
SF-539 = experiment: Growth inhibition of human SF539 cells after 48 hrs by sulforhodamine B assay; settings: SF-539, 48 h; in short: as §2
SNB-19 = experiment: Growth inhibition of human SNB19 cells after 48 hrs by sulforhodamine B assay; settings: SNB-19, 48 h; in short: as §1
SNB-75 = experiment: Growth inhibition of human SNB75 cells after 48 hrs by sulforhodamine B assay; settings: SNB-75, 48 h; in short: as §1
UACC-257 = experiment: Growth inhibition of human UACC257 cells after 48 hrs by sulforhodamine B assay; settings: UACC-257, 48 h; in short: as §1
OVCAR-3 = experiment: Growth inhibition of human OVCAR-3 cells after 48 hrs by sulforhodamine B assay; settings: OVCAR-3, 48 h; in short: as §2
OVCAR-5 = experiment: Growth inhibition of human OVCAR5 cells after 48 hrs by sulforhodamine B assay; settings: OVCAR-5, 48 h; in short: as §2
OVCAR-8 = experiment: Growth inhibition of human OVCAR8 cells after 48 hrs by sulforhodamine B assay; settings: OVCAR-8, 48 h; in short: as §2
A498 = experiment: Growth inhibition of human A498 cells after 48 hrs by sulforhodamine B assay; settings: A498, 48 h; in short: as §2
ACHN = experiment: Growth inhibition of human ACHN cells after 48 hrs by sulforhodamine B assay
RXF 393 = experiment: Growth inhibition of human RXF393 cells after 48 hrs by sulforhodamine B assay; settings: RXF 393, 48 h; in short: as §2
SN12C = experiment: Growth inhibition of human SN12C cells after 48 hrs by sulforhodamine B assay; in short: as §1
TK-10 = experiment: Growth inhibition of human TK10 cells after 48 hrs by sulforhodamine B assay; settings: TK-10, 48 h; in short: as §1
PC-3 = experiment: Growth inhibition of human PC3 cells after 48 hrs by sulforhodamine B assay; settings: PC-3, 48 h; in short: as §2
NCI/ADR-RES = experiment: Growth inhibition of human NCI/ADR-RES cells after 48 hrs by sulforhodamine B assay; in short: as §2
MDA-MB-231 = experiment: Growth inhibition of human MDA-MB-231 cells after 48 hrs by sulforhodamine B assay; settings: MDA-MB-231, 48 h; in short: as §2
[1] = Growth inhibition of human Hs 578T cells after 48 hrs by sulforhodamine B assay; in short: as §2
[2] = read-out: pLC50 (the source's name) (converted)

Question: Which results are given for `Nc1cc(N)c2nc(-c3ccccc3)c(NCc3ccc(F)cc3)nc2c1`?
Answer: GI50 (HL-60(TB)): 3.89 µM; LC50 (HL-60(TB)): > 100 µM; TGI (HL-60(TB); read-out: pTGI (converted)): > 100 µM; GI50 (SR): 4.07 µM; LC50 (concentration giving 50% net cell death) (SR): > 100 µM; TGI (SR; read-out: pTGI (converted)): > 100 µM; GI50 (MOLT-4): > 100 µM; LC50 (MOLT-4): > 100 µM; TGI (MOLT-4; read-out: pTGI (converted)): > 100 µM; GI50 (EKVX): 1.91 µM; LC50 (50% net cell kill) (EKVX): 8.71 µM; TGI (EKVX; read-out: pTGI (converted)): 4.07 µM; GI50 (HOP-92): 3.31 µM; LC50 (50% net cell death) (HOP-92): > 100 µM; TGI (HOP-92; read-out: pTGI (converted)): 6.92 µM; GI50 (NCI-H226): 22.4 µM; LC50 (NCI-H226): > 100 µM; TGI (NCI-H226; read-out: pTGI (converted)): 47.9 µM; GI50 (NCI-H460): 4.07 µM; LC50 (50% net cell kill) (NCI-H460): > 100 µM; TGI (NCI-H460; read-out: pTGI (converted)): 25.7 µM; GI50 (COLO 205): 2.51 µM; LC50 (50% net cell kill) (COLO 205): > 100 µM; TGI (COLO 205; read-out: pTGI (converted)): 6.17 µM; GI50 (HT-29): 3.16 µM; LC50 (HT-29): > 100 µM; TGI (HT-29; read-out: pTGI (converted)): 12.6 µM; GI50 (KM12): 2.82 µM; LC50 (50% net cell kill) (KM12): > 100 µM; TGI (KM12; read-out: pTGI (converted)): 7.41 µM; GI50 (SF-539): 1.82 µM; LC50 (SF-539): 6.92 µM; TGI (SF-539; read-out: pTGI (converted)): 3.55 µM; GI50 (SNB-19): 6.61 µM; LC50 (SNB-19): 52.5 µM; TGI (SNB-19; read-out: pTGI (converted)): 20 µM; GI50 (SNB-75): 2.14 µM; LC50 (SNB-75): > 100 µM; TGI (SNB-75; read-out: pTGI (converted)): 5.01 µM; GI50 (UACC-257): 2.04 µM; CC50 (UACC-257; [2]): 8.91 µM; TGI (UACC-257; read-out: pTGI (converted)): 4.27 µM; GI50 (OVCAR-3): 2.4 µM; CC50 (OVCAR-3; [2]): > 100 µM; TGI (OVCAR-3; read-out: pTGI (converted)): 6.46 µM; GI50 (OVCAR-5): 2.63 µM; CC50 (OVCAR-5; [2]): > 100 µM; TGI (OVCAR-5; read-out: pTGI (converted)): 7.59 µM; GI50 (OVCAR-8): 2.63 µM; CC50 (OVCAR-8; [2]): 21.9 µM; TGI (OVCAR-8; read-out: pTGI (converted)): 6.03 µM; GI50 (A498): 17 µM; CC50 (A498; [2]): 57.5 µM; TGI (A498; read-out: pTGI (converted)): 30.9 µM; GI50 (ACHN): 1.7 µM; CC50 (ACHN; [2]): 5.62 µM; TGI (ACHN; read-out: pTGI (converted)): 3.09 µM; GI50 (RXF 393): 12.3 µM; CC50 (RXF 393; [2]): 60.3 µM; TGI (RXF 393; read-out: pTGI (converted)): 26.9 µM; GI50 (SN12C): 7.59 µM; CC50 (SN12C; [2]): 64.6 µM; TGI (SN12C; read-out: pTGI (converted)): 23.4 µM; GI50 (TK-10): 5.89 µM; CC50 (TK-10; [2]): 53.7 µM; TGI (TK-10; read-out: pTGI (converted)): 20 µM; GI50 (PC-3): 3.47 µM; CC50 (PC-3; [2]): > 100 µM; TGI (PC-3; read-out: pTGI (converted)): 15.5 µM; GI50 (NCI/ADR-RES): 2.45 µM; CC50 (NCI/ADR-RES; [2]): 28.2 µM; TGI (NCI/ADR-RES; read-out: pTGI (converted)): 5.75 µM; GI50 (MDA-MB-231): 2.14 µM; CC50 (MDA-MB-231; [2]): 19.5 µM; TGI (MDA-MB-231; read-out: pTGI (converted)): 5.13 µM; GI50 [1]: 4.9 µM; CC50 [1, 2]: > 100 µM; TGI ([1]; read-out: pTGI (converted)): > 100 µM
